# ChEMBL document CHEMBL1143718, “Synthesis and structure-activity relationships study of novel anti-tumor carbamate anhydrovinblastine analogues” (Bioorg Med Chem, 2007)
# How the values were obtained:
# [1] = test system: A549; test: Cytotoxicity against human A549 cells after 72 hrs by SRB assay; type: functional, cell-based; settings: A549, 72 h
# How it was run: (§1)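 Ditartrate salts tested. ATCC A549 or HeLa cells seeded at 6000 cells/well and attached overnight, then treated in triplicate with graded concentrations, 37 °C, 72 h. Fixed with 10% TCA at 4 °C for 60 min, stained with 0.4% SRB, bound dye dissolved in Tris, A515 read. IC50 by Logit method, mean of three independent tests.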
# [2] = test system: HeLa; test: Cytotoxicity against human HeLa cells after 72 hrs by SRB assay; type: functional, cell-based; how it was run: as §1
# [3] = test system: A549; test: Antitumor activity in nude BALB/c mouse bearing A549 cell xenografts assessed as tumor growth inhibition at 1.5 mg/kg, iv after 12 days; type: functional, Homo sapiens; settings: A549, 288 h
# How it was run: (§2)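 A549 s.c. axillary xenografts (2.5 × 10^6 cells) in female 7-week-old SPF BALB/cA-nude mice. Single i.v. dose on day 1 once tumors reached 100-300 mm3. Inhibition = (control mean relative tumor volume − treated)/control × 100%, on day 12 after dosing. Groups of 6, controls 12. Significance by Student's t test.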
# [4] = test system: A549; test: Antitumor activity in nude BALB/c mouse bearing A549 cell xenografts assessed as tumor growth inhibition at 6 mg/kg, iv after 12 days; type: functional, Homo sapiens; settings: A549, 288 h; how it was run: as §2
# [5] = test system: A549; test: Antitumor activity in nude BALB/c mouse bearing A549 cell xenografts assessed as tumor growth inhibition at 3 mg/kg, iv after 12 days; type: functional, Homo sapiens; settings: A549, 288 h; how it was run: as §2
# [6] = test system: Mus musculus; test: Effect on Body weight in nude BALB/c mouse bearing A549 cell xenografts at 1.5 mg/kg, iv; type: functional
# How it was run: (§3)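 Female 7-week-old SPF BALB/cA-nude mice (18-22 g), 2.5 × 10^6 A549 cells implanted s.c. in axilla. Dosing at tumor volume 100-300 mm3, single i.v. dose on day 1. Tumor volume and body weight measured three times a week. Relative tumor volume and body weight reported initial/end. Groups of 6 treated, 12 controls. Means ± SD.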
# [7] = test system: Mus musculus; test: Effect on Body weight in nude BALB/c mouse bearing A549 cell xenografts at 3 mg/kg, iv; type: functional; how it was run: as §3
# [8] = test system: A549; test: Antitumor activity in nude BALB/c mouse bearing A549 cell xenografts assessed as relative tumor volume at 3 mg/kg, iv; type: functional, Homo sapiens; how it was run: as §3
# [9] = test system: A549; test: Antitumor activity in nude BALB/c mouse bearing A549 cell xenografts assessed as relative tumor volume at 1.5 mg/kg, iv; type: functional, Homo sapiens; how it was run: as §3
# [10] = test system: A549; test: Antitumor activity in nude BALB/c mouse bearing A549 cell xenografts assessed as relative tumor volume at 6 mg/kg, iv; type: functional, Homo sapiens; how it was run: as §3
# [11] = test system: Mus musculus; test: Effect on Body weight in nude BALB/c mouse bearing A549 cell xenografts at 6 mg/kg, iv; type: functional; how it was run: as §3
# [12] = test system: A549; test: Antitumor activity in nude BALB/c mouse bearing A549 cell xenografts assessed as relative tumor volume at 10 mg/kg, iv; type: functional, Homo sapiens
# How it was run: (§4)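 Female 7-week-old SPF BALB/cA nude mice (18-22 g) received 2.5 × 10^6 A549 cells subcutaneously in the axilla. Once tumors reached 100-300 mm3, they were dosed iv at 10 mg/kg on days 1 and 4 (6 mice; 12 controls). Tumor volume and body weight were measured three times weekly. Inhibition was computed from mean relative tumor volume versus control on day 12 after dosing. Means ± SD, Student's t test.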
# [13] = test system: A549; test: Antitumor activity in nude BALB/c mouse bearing A549 cell xenografts assessed as tumor growth inhibition at 10 mg/kg, iv after 12 days; type: functional, Homo sapiens; settings: A549, 288 h; how it was run: as §4
# [14] = test system: Mus musculus; test: Effect on Body weight in nude BALB/c mouse bearing A549 cell xenografts at 10 mg/kg, iv; type: functional; how it was run: as §4
SMILES,IC50 [1],IC50 [2],other results
CCC1=C[C@@H]2CN(CCc3c([nH]c4ccccc34)[C@@](C(=O)OC)(c3cc4c(cc3OC)N(C)[C@H]3[C@](O)(CNC(=O)OCc5ccc([N+](=O)[O-])cc5)[C@H](OC(C)=O)[C@]5(CC)C=CCN6CC[C@]43[C@@H]65)C2)C1,38 nM,10 nM,–
CCCCCOC(=O)NC[C@]1(O)[C@H](OC(C)=O)[C@]2(CC)C=CCN3CC[C@@]4(c5cc([C@@]6(C(=O)OC)C[C@@H]7C=C(CC)CN(CCc8c6[nH]c6ccccc86)C7)c(OC)cc5N(C)[C@@H]14)[C@@H]32,426 nM,184 nM,–
CCOC(=O)NC[C@]1(O)[C@H](OC(C)=O)[C@]2(CC)C=CCN3CC[C@@]4(c5cc([C@@]6(C(=O)OC)C[C@@H]7C=C(CC)CN(CCc8c6[nH]c6ccccc86)C7)c(OC)cc5N(C)[C@@H]14)[C@@H]32,51 nM,16 nM,–
CCC1=C[C@@H]2CN(CCc3c([nH]c4ccccc34)[C@@](C(=O)OC)(c3cc4c(cc3OC)N(C)[C@H]3[C@](O)(CNC(=O)OC(C)(C)C)[C@H](OC(C)=O)[C@]5(CC)C=CCN6CC[C@]43[C@@H]65)C2)C1,604 nM,96 nM,–
CCC1=C[C@@H]2CN(CCc3c([nH]c4ccccc34)[C@@](C(=O)OC)(c3cc4c(cc3OC)N(C)[C@H]3[C@](O)(CNC(=O)OCc5ccc6c(c5)OCO6)[C@H](OC(C)=O)[C@]5(CC)C=CCN6CC[C@]43[C@@H]65)C2)C1,75 nM,17 nM,–
CCC1=C[C@@H]2CN(CCc3c([nH]c4ccccc34)[C@@](C(=O)OC)(c3cc4c(cc3OC)N(C)[C@H]3[C@](O)(CNC(=O)OC5CCC5)[C@H](OC(C)=O)[C@]5(CC)C=CCN6CC[C@]43[C@@H]65)C2)C1,121 nM,23 nM,–
CCC1=C[C@@H]2CN(CCc3c([nH]c4ccccc34)[C@@](C(=O)OC)(c3cc4c(cc3OC)N(C)[C@H]3[C@](O)(CNC(=O)OC5CCCCC5)[C@H](OC(C)=O)[C@]5(CC)C=CCN6CC[C@]43[C@@H]65)C2)C1,381 nM,250 nM,–
CCC1=C[C@@H]2CN(CCc3c([nH]c4ccccc34)[C@@](C(=O)OC)(c3cc4c(cc3OC)N(C)[C@H]3[C@](O)(CNC(=O)OCc5cccc(Cl)c5)[C@H](OC(C)=O)[C@]5(CC)C=CCN6CC[C@]43[C@@H]65)C2)C1,203 nM,39 nM,–
CCC1=C[C@@H]2CN(CCc3c([nH]c4ccccc34)[C@@](C(=O)OC)(c3cc4c(cc3OC)N(C)[C@H]3[C@](O)(CNC(=O)OC(C)C)[C@H](OC(C)=O)[C@]5(CC)C=CCN6CC[C@]43[C@@H]65)C2)C1,162 nM,27 nM,–
CCC1=C[C@@H]2CN(CCc3c([nH]c4ccccc34)[C@@](C(=O)OC)(c3cc4c(cc3OC)N(C)[C@H]3[C@](O)(CNC(=O)OCCOC)[C@H](OC(C)=O)[C@]5(CC)C=CCN6CC[C@]43[C@@H]65)C2)C1,65 nM,14 nM,–
CCC1=C[C@@H]2CN(CCc3c([nH]c4ccccc34)[C@@](C(=O)OC)(c3cc4c(cc3OC)N(C)[C@H]3[C@](O)(CNC(=O)OCC5CC5)[C@H](OC(C)=O)[C@]5(CC)C=CCN6CC[C@]43[C@@H]65)C2)C1,61 nM,13 nM,–
CCC1=C[C@@H]2CN(CCc3c([nH]c4ccccc34)[C@@](C(=O)OC)(c3cc4c(cc3OC)N(C)[C@H]3[C@](O)(CNC(=O)OCc5ccc(Cl)cc5)[C@H](OC(C)=O)[C@]5(CC)C=CCN6CC[C@]43[C@@H]65)C2)C1,89 nM,6 nM,–
CCC1=C[C@@H]2CN(CCc3c([nH]c4ccccc34)[C@@](C(=O)OC)(c3cc4c(cc3OC)N(C)[C@H]3[C@](O)(CNC(=O)OCCBr)[C@H](OC(C)=O)[C@]5(CC)C=CCN6CC[C@]43[C@@H]65)C2)C1,131 nM,30 nM,–
CCC1=C[C@@H]2CN(CCc3c([nH]c4ccccc34)[C@@](C(=O)OC)(c3cc4c(cc3OC)N(C)[C@H]3[C@](O)(CNC(=O)OCc5ccccc5)[C@H](OC(C)=O)[C@]5(CC)C=CCN6CC[C@]43[C@@H]65)C2)C1,57 nM,54 nM,–
CCC1=C[C@@H]2CN(CCc3c([nH]c4ccccc34)[C@@](C(=O)OC)(c3cc4c(cc3OC)N(C)[C@H]3[C@](O)(CNC(=O)OCc5ccc(OC)cc5)[C@H](OC(C)=O)[C@]5(CC)C=CCN6CC[C@]43[C@@H]65)C2)C1,67 nM,8 nM,–
CCC1=C[C@@H]2CN(CCc3c([nH]c4ccccc34)[C@@](C(=O)OC)(c3cc4c(cc3OC)N(C)[C@H]3[C@](O)(CNC(=O)Oc5ccccc5OC)[C@H](OC(C)=O)[C@]5(CC)C=CCN6CC[C@]43[C@@H]65)C2)C1,609 nM,148 nM,–
CCC1=C[C@@H]2CN(CCc3c([nH]c4ccccc34)[C@@](C(=O)OC)(c3cc4c(cc3OC)N(C)[C@H]3[C@](O)(CNC(=O)OC)[C@H](OC(C)=O)[C@]5(CC)C=CCN6CC[C@]43[C@@H]65)C2)C1,38 nM,9 nM,inhibition in vivo at 1.5 mg/kg [3]: 26%; inhibition in vivo at 6 mg/kg [4]: 68.5%; inhibition in vivo at 3 mg/kg [5]: 37.1%; Activity [6]: 21.3 g; Activity [7]: 20.4 g; Activity [8]: 6.96; Activity [9]: 8.18; Activity [10]: 3.48; Activity [11]: 18.8 g
CCC1=C[C@@H]2CN(CCc3c([nH]c4ccccc34)[C@@](C(=O)OC)(c3cc4c(cc3OC)N(C)[C@H]3[C@](O)(CNC(=O)Oc5ccccc5)[C@H](OC(C)=O)[C@]5(CC)C=CCN6CC[C@]43[C@@H]65)C2)C1,110 nM,199 nM,–
CCC1=C[C@@H]2CN(CCc3c([nH]c4ccccc34)[C@@](C(=O)OC)(c3cc4c(cc3OC)N(C)[C@H]3[C@](O)(CNC(=O)OCc5ccccc5OC)[C@H](OC(C)=O)[C@]5(CC)C=CCN6CC[C@]43[C@@H]65)C2)C1,200 nM,69 nM,–
CCC1=C[C@@H]2CN(CCc3c([nH]c4ccccc34)[C@@](C(=O)OC)(c3cc4c(cc3OC)N(C)[C@H]3[C@](O)(CNC(=O)OCC(C)C)[C@H](OC(C)=O)[C@]5(CC)C=CCN6CC[C@]43[C@@H]65)C2)C1,66 nM,67 nM,–
CCC1=C[C@@H]2CN(CCc3c([nH]c4ccccc34)[C@@](C(=O)OC)(c3cc4c(cc3OC)N(C)[C@H]3[C@](O)(CNC(=O)Oc5ccc(OC)cc5)[C@H](OC(C)=O)[C@]5(CC)C=CCN6CC[C@]43[C@@H]65)C2)C1,365 nM,49 nM,–
CCC1=C[C@@H]2CN(CCc3c([nH]c4ccccc34)[C@@](C(=O)OC)(c3cc4c(cc3OC)N(C)[C@H]3[C@](O)(CNC(=O)OCc5ccccc5[N+](=O)[O-])[C@H](OC(C)=O)[C@]5(CC)C=CCN6CC[C@]43[C@@H]65)C2)C1,61 nM,66 nM,–
CCC1=C[C@@H]2CN(CCc3c([nH]c4ccccc34)[C@@](C(=O)OC)(c3cc4c(cc3OC)N(C)[C@H]3[C@](O)(CNC(=O)OC5CCCC5)[C@H](OC(C)=O)[C@]5(CC)C=CCN6CC[C@]43[C@@H]65)C2)C1,177 nM,132 nM,–
CCC1=C[C@@H]2CN(C1)Cc1c([nH]c3ccccc13)[C@@](C(=O)OC)(c1cc3c(cc1OC)N(C)[C@H]1[C@@](O)(C(=O)OC)[C@H](OC(C)=O)[C@]4(CC)C=CCN5CC[C@]31[C@@H]54)C2 [VINORELBINE],49 nM,26 nM,Activity [12]: 2.66; inhibition in vivo at 10 mg/kg [13]: 75.9%; Activity [14]: 16.4 g
